Assay outcomes from PubChem BioAssay.
Shown are actives, neighbours in structure and some others; about 1.5% of the full set was active somewhere.
STAT3 inh: reduces IL-6 driven STAT3 reporter signal. U3A cells, IL-6 STAT3-luciferase reporter, luminescence; host cell line lacks STAT1. inhibition, % at 5.5 µM. 190,000 tested, 0.89% active;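 active = inhibition above the mean inhibition across all screened compounds plus 3 SD, cut at about 44% in these data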
STAT1 inh-1: STAT1 signaling inhibition; NIH 3T3 STAT1-luciferase reporter, IFN-gamma, luminescence; inhibition, % at 5.5 µM; 200,000 tested, 0.35% active; AID 920;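 active = inhibition above a set limit, the mean inhibition across all tested compounds plus 3 SD, cut at about 34% in these data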
TAG inh: inhibitors of triacylglycerol accumulation; inhibition, % at 12.5 µM; AID 651582; H9c2 cells, Nile Red lipid (TAG) fluorescence; cells loaded with 200 µM oleic acid; 230,000 tested, 0.66% active;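 active = pattern-corrected inhibition of lipid staining of at least 50% with the nuclear-stain viability signal not falling by more than 50%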
Lipid droplet: hepatic lipid droplet formation modulation. AML12 mouse hepatocytes, oleate lipid droplets, BODIPY imaging. inhibition, % at 6.5 µM. 240,000 tested, 0.4% active;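 active = lipid droplet intensity inhibited by at least 50%, with more than 500 cells counted; inconclusive = wells with under 300 cells, treated as cytotoxic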
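Assay system: AML12 mouse liver cells | Compound dosing: One dose, 6.5 µM compound | Read-out basis: Droplet intensity reduction, % inhibition | Measured by: Fluorescence imaging, 20x objective, two fields per well | Schedule: Overnight treatment with compound plus oleate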
Platelet DG rel: platelet dense granule release activity | human platelet-rich plasma, SFLLRN dense granule ATP release, luminescence | inhibition, %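 (compounds screened at 7.5 µM in platelet-rich plasma)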 | 300,000 tested, 0.22% active | AID 1663;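 active = mean replicate score, as percent of positive control, at or above 50; inconclusive = mean below 50 but at least one replicate at or above 50; inactive = mean and every replicate below 50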
PPC-1+TRAIL kill: PPC-1 cancer cell killing with TRAIL present; PPC-1 cells + TRAIL, ATPLite viability luminescence; cell killing (% activity), % at 4 µM or 5 µM; 220,000 tested, 0.41% active; AID 1443;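 active = cell killing above 50% in the first pass at 4 µM, then a duplicate retest at 5 µM averaging 50% or more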
STAT1 inh-2: STAT1 inhibition, confirmation assay | 200 tested, 55% active | NIH 3T3 STAT1-luciferase reporter, IFN-gamma, luminescence | shares compounds with STAT1 inh-1 | inhibition, % at 5.5 µM | AID 1263;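 active = triplicate mean inhibition exceeding the hit cutoff computed for the primary STAT1 screen, cut at about 35% in these data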
NFkB inh: NF-kappaB inhibition in STAT1 inhibitor counter-screen. HEK293T NF-kB luciferase reporter, TNF-alpha induced, luminescence. shares compounds with STAT1 inh-1. 200 tested, 30% active. inhibition, % at 5.7 µM;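 active = inhibition above the mean of solvent-only control wells plus 3 SD of those wells, cut at about 15% in these data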
STAT3 inh STAT1c: counter-screen for STAT1 inhibitors: STAT3 inhibition; shares compounds with STAT1 inh-1; U3A cells, IL-6 STAT3 luciferase reporter, luminescence; cells lacking STAT1; inhibition, % at 5.7 µM; 200 tested, 20% active;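 active = inhibition above the mean of solvent-only control wells plus 3 SD, set per campaign, cut at about 25% in these data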
PPC1 cytotox: PPC-1 cell cytotoxicity | shares compounds with PPC-1+TRAIL kill | PPC-1 viability, ATPlite luminescence, overnight | cytotoxicity, % at 5 µM | 1,200 tested, 50% active | AID 1447;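 active = reconfirmed compounds whose average cytotoxicity reaches 50% or more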
Hep lipid conf: hepatic lipid droplet formation inhibition, confirmed; shares compounds with Lipid droplet; AML12 mouse hepatocytes, BODIPY lipid droplet imaging; droplets induced with 100 µM oleic acid; inhibition, % at 5.2 µM; 870 tested, 65% active;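 active = inhibition of lipid droplet metric at least 50%, with more than 300 cells in each of four replicates; inconclusive = wells under 300 cells, flagged as toxic or low count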
AML12 cytotox: counter-screen for cytotoxicity in AML12 mouse hepatocytes; shares compounds with Lipid droplet; z-score at 5 µM; DAPI nuclear morphology cytotoxicity imaging; hits give high values; cells fed 100 µM oleate overnight; 870 tested, 3% active; in the data active = z-score above about 6.3;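 note: compound exposure lasted overnight at 37 °C before fixation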
H9c2 TAG conf: confirmation of triacylglycerol accumulation inhibitors | shares compounds with TAG inh | H9c2 lipid accumulation, Nile Red fluorescence; cells loaded with 200 µM oleic acid | inhibition, % at 12.5 µM | 990 tested, 71% active | AID 651629;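 active = mean inhibition across replicates of 40% or more; inactive = mean inhibition below 40%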
Of the large screens only hits and unclear results are named; the others gave an inactive call (follow-up assays come after a bar, where shown).

C/C=C(\C)C(=O)OC1C(C)=C2C(C1OC(=O)CCCCC)C(C)(OC(C)=O)CC(OC(=O)CCC)C1(O)C2OC(=O)C1(C)O (stereo not given)	PPC-1+TRAIL kill 57 (no result: STAT3 inh, STAT1 inh-1, TAG inh) | PPC1 cytotox 54
C[C@H]1C[C@@H](C)C(=O)[C@@H]([C@H](O)CC2CC(=O)NC(=O)C2)C1	STAT1 inh-1 84 (no result: STAT3 inh, TAG inh) | STAT1 inh-2 41 | NFkB inh 76 | STAT3 inh STAT1c 91 | PPC1 cytotox inactive
COc1ccc(C[C@@H]2c3cc(O)c(OC)cc3CCN2C)cc1O	TAG inh 68 | H9c2 TAG conf inactive
COc1ccc2nc3c(C)n(C)ccc-3c2c1	none (no result: STAT3 inh, STAT1 inh-1, Lipid droplet, Platelet DG rel, PPC-1+TRAIL kill)
COC(=O)C1=C(c2ccc(OCc3ccccc3)cc2)C[C@@H]2CC[C@H]1N2C(=O)NCc1ccc(OC)c(OC)c1	TAG inh 53 (no result: STAT3 inh, STAT1 inh-1, Lipid droplet, Platelet DG rel, PPC-1+TRAIL kill) | H9c2 TAG conf inactive
O=S(=O)(c1ccccc1)N1Cc2ccccc2-n2nncc2C1	none (no result: STAT3 inh, STAT1 inh-1, Lipid droplet, Platelet DG rel, PPC-1+TRAIL kill)
C[C@H](CO)N1C[C@H](C)[C@H](CN(C)C(=O)Oc2ccccc2)OCc2cnnn2CCCC1=O	none (no result: STAT3 inh, STAT1 inh-1, Lipid droplet, Platelet DG rel, PPC-1+TRAIL kill)
C[C@]12CC[C@@H](O)CC1=CC(=O)C1C2CC[C@]2(C)C(=O)[C@H](O)CC12 (stereo not given in full)	none (no result: STAT3 inh, STAT1 inh-1, Lipid droplet, Platelet DG rel, PPC-1+TRAIL kill)
COCCCn1c(N)c(C(=O)Nc2ccccc2)c2nc3ccccc3nc21	TAG inh 59 (no result: STAT3 inh, STAT1 inh-1) | H9c2 TAG conf 72
CCC(C)NC(=O)c1c(N)n(CCCOC)c2nc3ccccc3nc12 (stereo not given)	none (no result: TAG inh, Lipid droplet)
Cc1ccc(-c2cc(-c3ccccc3)cc(-c3ccccc3)[n+]2-c2ccccc2)cc1	none (no result: STAT3 inh, STAT1 inh-1, Lipid droplet, PPC-1+TRAIL kill)
CC(=O)OC12COC1CC(O)C1(C)C(=O)C(O)C3=C(C)C(O)CC(O)(C(OC(=O)c4ccccc4)C21)C3(C)C (stereo not given)	TAG inh 65 (no result: STAT3 inh, STAT1 inh-1, Lipid droplet, Platelet DG rel, PPC-1+TRAIL kill) | H9c2 TAG conf 85
CN1CCN(C(=O)COc2ccc(-c3nc4ccccc4s3)cc2)CC1	STAT3 inh 85, STAT1 inh-1 49, PPC-1+TRAIL kill 92 (no result: TAG inh, Lipid droplet) | PPC1 cytotox 91
CCN1C(=O)CC(=O)N(CC)C1=S	none (no result: STAT3 inh, STAT1 inh-1, Lipid droplet, Platelet DG rel, PPC-1+TRAIL kill)
c1ccc2c(c1)CN(Cc1ccc3c(c1)OCO3)Cc1cnnn1-2	none (no result: STAT3 inh, STAT1 inh-1, Lipid droplet, Platelet DG rel, PPC-1+TRAIL kill)
COc1cccc(N=Nc2c(O)[nH]c(=S)[nH]c2=O)c1	TAG inh 57 (no result: STAT3 inh, STAT1 inh-1) | H9c2 TAG conf 47
CC(C)CN1Cc2ccccc2-n2nncc2C1	none (no result: STAT3 inh, STAT1 inh-1, Lipid droplet, Platelet DG rel, PPC-1+TRAIL kill)
CCOC(=O)c1c(C)n(Cc2ccccc2)c2ccc(OCC(O)CN3C(=O)CNC3=O)cc12 (stereo not given)	none (no result: TAG inh) | PPC1 cytotox inactive
S=C(NCCc1ccccc1)N1Cc2ccccc2-n2nncc2C1	none (no result: STAT3 inh, STAT1 inh-1, Lipid droplet, Platelet DG rel, PPC-1+TRAIL kill)
COc1ccc(N=Nc2c(O)[nH]c(=S)[nH]c2=O)cc1	none
Cn1ncnc2c(=O)n(C)c(=O)nc1-2	PPC-1+TRAIL kill 89 (no result: STAT3 inh, STAT1 inh-1, TAG inh, Lipid droplet) | PPC1 cytotox 90
CC1=CC(=C2C(=O)NC(=S)NC2=O)C=C(C(F)(F)F)N1Cc1ccccc1	TAG inh 54, Lipid droplet inconclusive | H9c2 TAG conf inactive
COc1cc2c(c(OC)c1OC)-c1ccc(O)cc1C(NC(C)=O)CC2 (stereo not given)	TAG inh 52 (no result: STAT3 inh, STAT1 inh-1, Lipid droplet, Platelet DG rel, PPC-1+TRAIL kill) | H9c2 TAG conf 58
CCC1([N+](=O)[O-])COP(N)(=O)OC1 (stereo not given)	none (no result: STAT3 inh, STAT1 inh-1, Lipid droplet, Platelet DG rel, PPC-1+TRAIL kill)
CC1(C)CN=C(Nc2ccc(F)c(Cl)c2)S1	Lipid droplet 116 (no result: STAT3 inh, STAT1 inh-1) | Hep lipid conf inactive | AML12 cytotox inactive
CCc1ccc(-n2c(O)c(C(C)=O)c(=O)[nH]c2=O)cc1 (tested in a mixture with another compound)	Lipid droplet 70 (no result: STAT3 inh, STAT1 inh-1) | Hep lipid conf inactive | AML12 cytotox inactive
COc1ccc(CC2c3cc(OC)c(OC)cc3CCN2C)cc1OC (stereo not given)	none (no result: TAG inh, Lipid droplet)
CC1=C(O)C(=O)C=C2C1=CC=C1C2(C)CCC2(C)C3CC(C)(C(=O)O)CCC3(C)CCC12C (stereo not given)	none (no result: STAT3 inh, STAT1 inh-1, Lipid droplet, Platelet DG rel, PPC-1+TRAIL kill)
CC1(C)CN=C(Nc2ccc(F)c(F)c2)S1	none (no result: Lipid droplet)
c1ccc(-c2cc(-c3ccccc3)[n+](-c3ccccc3)c(-c3ccccc3)c2)cc1	none (no result: STAT3 inh, STAT1 inh-1) | PPC1 cytotox inactive
O=c1[nH]c(=S)[nH]c(O)c1N=Nc1ccc2c(c1)OCCO2	PPC-1+TRAIL kill 74 (no result: STAT3 inh, STAT1 inh-1) | PPC1 cytotox 73
Cc1cc(C(=O)OC(C)C(=O)Nc2ccccc2)c(C)n1C1CC1 (stereo not given)	none (no result: STAT3 inh, STAT1 inh-1, Lipid droplet, Platelet DG rel, PPC-1+TRAIL kill)
COC(=O)C1=C(c2ccc(OCc3ccccc3)cc2)C[C@@H]2CC[C@H]1N2C(=O)NCc1ccc(F)cc1	none (no result: STAT3 inh, STAT1 inh-1, Lipid droplet, Platelet DG rel, PPC-1+TRAIL kill)
